A selection: hits, their analogues and other compounds. The true share with any hit is near 3.9%.
TAAR1 antagonist = human TAAR1 antagonism; AID 624466; hit rate 1.5% among 360,000; CHO RD-HGA16 TAAR1, Fluo-8 calcium fluorescence, antagonist; Q96RJ0; inhibition, % at 3 µM;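 active means inhibition above a per-plate cutoff, the mean inhibition of test compounds on that plate plus 3 SD, cut at about 49% in these data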
Target sequence (Q96RJ0 whole entry, looked up): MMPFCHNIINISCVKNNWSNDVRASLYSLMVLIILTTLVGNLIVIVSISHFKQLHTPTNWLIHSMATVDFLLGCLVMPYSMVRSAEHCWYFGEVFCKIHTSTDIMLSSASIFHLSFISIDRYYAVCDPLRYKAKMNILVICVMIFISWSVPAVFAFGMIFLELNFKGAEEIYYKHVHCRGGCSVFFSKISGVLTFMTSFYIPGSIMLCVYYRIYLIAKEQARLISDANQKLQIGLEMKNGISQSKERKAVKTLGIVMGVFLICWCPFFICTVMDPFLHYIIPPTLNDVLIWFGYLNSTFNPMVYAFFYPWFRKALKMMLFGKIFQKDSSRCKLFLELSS
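Test system: RD-HGA16 CHO cells with stable hTAAR1 and Gα16 / Probe or stimulus: EC80 β-phenethylamine stimulus / Times: seeding 17-24 h prior, 75-min 37 °C, 30-min RT dye loading / Detection: Fluo-8 calcium-sensitive fluorescence / Read-out basis: % inhibition scaled between DMSO and EC80 PEA controls / Repeats: singlicate, one well per test compound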
TAAR1 agonist = human TAAR1 agonism. Q96RJ0. CHO RD-HGA16 TAAR1, Fluo-8 calcium fluorescence; vehicle wells 0%, saturating PEA agonist 100%. activation, % at 3 µM. hit rate 0.99% among 360,000. AID 624467;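 active means activation above the mean activation of all test compounds in the run plus 3 SD, cut at about 38% in these data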
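Signal – calcium-sensitive Fluo-8 signal, excitation 470-495, emission 515-575 nm · System – RD-HGA16 (CHO) cells co-expressing Gα16 and hTAAR1 · Incubation – 17-24 h seeding, 75 min 37 °C dye, 30 min RT · Compound dosing – 3 µM single concentration · Repeats – no replicates (n 1)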
CHO parental Ca = signal in parental CHO cells, OX1R antagonist counter-screen; parental CHO-K1, ATP-induced calcium, Fluo-8 fluorescence; inhibition, % at 5.6 µM; hit rate 0.63% among 330,000;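 active means inhibition above that plate's mean sample inhibition plus 3 SD, cut at about 26% in these data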
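Material: parental CHO cells / Compound: single nominal dose of 5.6 µM per compound / Signal: Fluo-8 fluorescence / Replicates: singlicate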
OX1R antag-1 = antagonists of human orexin 1 receptor (OX1R); inhibition, % at 6.6 µM; O43613; OX1R-expressing cells, FRET antagonist read-out; hit rate 1.8% among 330,000; AID 485270; in the data active means inhibition mostly above about 38%, no sharp cut-off; inactive means mostly below about 40%
OX1R antag-2 = human HCRTR1 antagonism; O43613; CHO/OX1R cells, Fluo-8 calcium fluorescence, orexin A; inhibition, % at 5 µM; hit rate 0.43% among 330,000; AID 434989;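 active means inhibition above its plate's threshold, mean inhibition of all tested compounds on the plate plus 3 SD, cut at about 37% in these data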
TAAR1 nonsel count = counter-screen for TAAR1 antagonists: nonselective antagonists. hit rate 77% among 2,400. AID 651780. shares compounds with TAAR1 antagonist. counterscreen cell line, calcium fluorescence, antagonist mode. inhibition, % at 3 µM; in the data active means inhibition above about 22%;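 further: CHO-Ga16 host cells stimulated with ATP at an EC80 level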
TAAR1 antag conf = human TAAR1 antagonism, confirmed. inhibition, % at 3 µM. TAAR1-expressing cells, fluorescence antagonist read-out. hit rate 40% among 2,400. AID 651785. shares compounds with TAAR1 antagonist; in the data active means inhibition above about 49%;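 further: CHO-Ga16 host cells challenged with agonist PEA near its EC80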
Ga16 nonsel ag = nonselective Ga16 agonism, counter-screen; AID 651953; Ga16-expressing cells, calcium fluorescence, agonist counterscreen; activation, % at 3 µM; shares compounds with TAAR1 antagonist; hit rate 18% among 2,400; in the data active means activation above about 12%
TAAR1 ag count = activates human TAAR1 in antagonist counter-screen; activation, % at 3 µM; AID 651955; hit rate 2% among 2,400; shares compounds with TAAR1 antagonist; hTAAR1 cell line, fluorescence activation, agonist mode; in the data active means activation above about 37%;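 further: CHO cells stably expressing TAAR1 with calcium dye readout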
A number is an active result; . = inactive; / = not tested or not shown.

SMILES	TAAR1 antagonist	TAAR1 agonist	CHO parental Ca	OX1R antag-1	OX1R antag-2	TAAR1 nonsel count	TAAR1 antag conf	Ga16 nonsel ag	TAAR1 ag count
COc1ccccc1CNC(=O)c1cc(-c2cccnc2)nc2ccccc12	74	.	.	.	.	23	.	.	.
O=[N+]([O-])c1cc(-n2cccc2)ccc1N1CCOCC1	60	.	.	.	.	28	.	.	.
O=C(Nc1cccc(S(=O)(=O)NC2=NCCC2)c1)C1CCC1	.	.	.	.	.	/	/	/	/
CCN1CCN(Cc2ccc(NC(=O)c3cc(NC(=O)C(=O)c4c[nH]c5ccccc45)cc(OC)c3)cc2C(F)(F)F)CC1	.	.	.	.	.	/	/	/	/
COc1cc2c(cc1OC)/C(=C/C(=O)c1cccc([N+](=O)[O-])c1)NCC2	50	.	.	.	.	26	.	.	.
COc1ccc(C(=O)Nc2cccc(/C=C/c3nc4ccccc4c(=O)[nH]3)c2)cc1	54.6	.	.	.	.	.	.	.	.
CCOC(=O)N1CCN(C(=O)C[C@H]2C[C@@]3(C(=O)OC)C(=C[C@H](COCc4ccccc4)O[C@@H]3C)N(Cc3ccc4c(c3)OCO4)C2=O)CC1	.	.	/	/	/	/	/	/	/
CC(C)(C)c1cccc(N/C(=C\C(=O)c2ccccc2)c2ccccc2)c1	.	.	/	/	/	/	/	/	/
COc1ccc(/C=N/NC(=O)c2nc(-c3ccccc3)cc(-c3ccccc3)n2)cc1OC	50.6	.	.	.	.	26.0	.	.	.
COCc1c(C(=O)NC(C)c2ccc(S(N)(=O)=O)cc2)oc2ccccc12 (stereo unspecified)	.	.	.	.	.	/	/	/	/
C[C@@H]1ON(C)[C@H]2C[C@H]3c4[nH]c5cccc(-c6ccc7c(c6)OCO7)c5c4CCN3C(=O)[C@@H]12	55.6	.	/	/	/	23.1	.	.	.
CCOC(=O)C1CCN(c2nc(-c3ccccc3)nc3c2oc2ccccc23)CC1	.	.	.	.	.	/	/	/	/
CCOC(=O)[C@]12CCCC=C1N(CCc1ccc(OC)c(OC)c1)C(=O)[C@H](CC(=O)N1CCCC1)C2	.	.	/	/	/	/	/	/	/
COc1cccc(C(=O)NCC(c2cccs2)N2CCOCC2)c1 (stereo unspecified)	100	.	.	.	.	.	.	.	.
OCc1cn(-c2ccccc2)nc1-c1ccc(-c2nn(-c3ccccc3)cc2CO)cc1	54	.	.	.	.	41	61	12	.
COc1cc(/C=N/NC(=O)C(=O)/C=C2\NC(C)(C)Cc3ccccc32)ccc1O	52.4	.	.	.	.	23.0	.	.	.
COc1ccccc1/C=C/C(=O)OCC(=O)Nc1c(C)nn(-c2ccccc2)c1C	66.2	.	.	.	.	21.5	.	.	.
O=C(COC(=O)c1cccnc1Cl)Nc1nc(-c2ccccc2)cs1	68	.	.	.	.	33	.	12	.
CN(C)c1ccc(-c2ccnc3c2CC(C)(C(=O)NCc2ccc(F)c(F)c2)O3)cc1 (stereo unspecified)	.	.	/	/	/	/	/	/	/
COc1ccccc1N(CC(=O)N1CCc2ccccc2C1)S(C)(=O)=O	.	.	.	.	.	/	/	/	/
COc1ccc(-c2coc3c(C(=O)Nc4cccc(C(C)=O)c4)cccc23)c(C)c1	57	.	/	/	/	31	.	.	.
C#Cc1cccc(NC(=O)c2ccc3c(c2)C(=O)N(Cc2cccnc2)C3=O)c1	84.8	.	.	.	.	42.4	61.5	13.9	.
Cc1cc(C)n(-c2ccc(C(=O)OCC(=O)NC(c3ccccc3)c3ccccc3)cc2)n1	66.4	.	.	.	.	26.7	51.7	.	.
CC(=O)NCCNc1nc(NCc2cccs2)nc2ccsc12	.	.	/	/	/	/	/	/	/
CCOC(=O)[C@]12CCC=C1N(CCC1=CCCCC1)C(=O)[C@H](CC(=O)N1CCN(C(=O)c3ccco3)CC1)C2	.	.	/	/	/	/	/	/	/

Source: PubChem
